Laboratory results taken from PubChem BioAssay AID1556 (The Scripps Research Institute Molecular Screening Center, 2009).
Screen size: about 290,000 compounds; about 1,300 (0.45%) were called active. This excerpt belongs to a sample that is enriched for actives. Values without a mark were called inactive.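 Rule for the calls: active = inhibition above the mean plus 3 SD of all compounds in the same screening run (cut at about 4.5% in these data); inactive = the rest.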

Test system: metallo-beta-lactamase IMP-1 (Pseudomonas aeruginosa)
Assay: inhibition of IMP-1 nitrocefin hydrolysis – biochemical, epi-absorbance readout, Pseudomonas aeruginosa enzyme, primary screen (AID 1556)
Conditions: purified IMP-1, nitrocefin hydrolysis, epi-absorbance fluorescence; at 5.6 µM; hits give high values
How it was run: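 System: Purified IMP-1 | Read-out basis: Percent enzyme inhibition | Controls: IMP-1 with DMSO as 0%, enzyme-free DMSO as 100% | Replicates: One well per compound | Doses: 5.6 µM nominal single concentration | Detection: Epi-absorbance fluorescence, 480 nm excitation, 530 nm emission | Incubation: 25 °C, 15 min preincubation, 25 min reaction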

Compound | inhibition
COc1ccc(S(=O)(=O)N2CCOC2CNC(=O)C(=O)NCc2ccncc2)cc1C (stereo not drawn) | -3.35%
CCOC(CNC(=O)C1CCN(S(=O)(=O)c2ccc3nc4c(c(C(=O)O)c3c2)CC(C)CC4)CC1)OCC (stereo not drawn) | -0.25%
Nc1c(C(=O)c2cccs2)sc2nsc(SCCN3CCCCC3)c12 | 6.4% (active)
O=C1/C(=C/c2ccc3c(c2)OCO3)CCC/C1=C\c1ccc2c(c1)OCO2 | 0.49%
COc1cc(/C=C2\CCCc3c2nc2ccccc2c3C(=O)O)cc(Cl)c1O | -1.14%
CCCOc1ccc(-c2c(C(=O)N/N=C/c3ccco3)nnn2-c2nonc2N)cc1 | -3.51%
COC(=O)c1nc(NC(=O)c2ccc(F)cc2)n[nH]1 | -1.83%
CCOc1ccc(N/C=C/C(=O)c2ccccc2)cc1 | -2.54%
Cc1ccnc(NC(=O)c2ccco2)n1 | 29.4% (active)
Cc1cc(/C=C2\SC(=O)N(C)C2=O)c(C)n1-c1cccc(C(=O)O)c1 | -1.7%
N#Cc1ccccc1CN1C(=O)S/C(=C/c2cccn2-c2cccc(C(=O)O)c2)C1=O | 20.9% (active)
O=C1CSC(=S)N1/N=C/c1ccc(O)c([N+](=O)[O-])c1 | 10.3% (active)
COc1ccc(C(=O)Nc2ccc(-n3nncc3C(C)(C)C)cc2)cc1 | -2.83%
CCCOC1CCCN(C(=O)c2cc(COc3cncc(Cl)c3)on2)C1 (stereo not drawn) | -0.48%
Cc1cc(=O)oc2cc(OCC(=O)Nc3nnc(C4CC4)s3)ccc12 | -1.51%
Cc1ccccc1CNC(=O)CCC(=O)N1Cc2ccccc2Oc2ncccc21 | -3.43%
CC(NC(=O)CCCC1CCCCC1)c1ccc(S(N)(=O)=O)cc1 (stereo not drawn) | -1.72%
Nc1nc(-c2ccccc2)cc(-c2ccccc2)n1 | -4.04%
CCCNC(=O)CSc1nc(Cc2ccccc2)nc2ccccc12 | -3.79%
O=C(N/N=C/c1coc2ccccc2c1=O)c1cc2ccccc2o1 | -0.92%

Compound | inhibition
NS(=O)(=O)c1ccc(NC(=O)COC(=O)c2c3c(nc4ccccc24)/C(=C\c2ccc4c(c2)OCO4)CCC3)cc1 | 28% (active)
Cc1ccc(CN2CCCOCCS2(=O)=O)cc1 | -1.66%
CCc1ccccc1NC(=O)CCOc1ccccc1 | -1.54%
CC1(C)CC(=O)CC2(C1)NCC(c1ccccc1Cl)c1c2[nH]c2ccccc12 (stereo not drawn) | -5.43%
Cc1cccc2cc(CN(Cc3nnnn3Cc3ccccc3)C3CCCC3)c(=O)[nH]c12 | -0.68%
CCCCc1ccc(NC(=O)NCc2cccnc2)cc1 | -2.87%
Cc1ccccc1C(=O)NC(=S)Nc1ccc(N2CCN(C(=O)c3ccccc3)CC2)cc1 | -0.21%
COc1cc(/C=C2/SC(=S)N(Cc3ccccc3)C2=O)cc(OC)c1O | 10% (active)
CCn1c(SCC(=O)Nc2ccc(C)cc2)nc2nc3c(cc2c1=O)CCCC3 | -2.99%
COc1ccccc1-c1sc2ccccc2c1-c1ccc(C(C)=O)cc1 | 1.15%
CCn1cc(CN2CCC(n3nccc3NC(=O)CCCc3ccccc3)CC2)c(C)n1 | -2.27%
Cc1cccc(C)c1NC(=O)N1CC=C(n2c(=O)[nH]c3ccccc32)CC1 | -4.93%
Cc1nn(C)cc1N1C(=O)c2cccc3c(N)ccc(c23)C1=O | 22.2% (active)
CCCCC(c1nnnn1CS(=O)(=O)c1ccc(C)cc1)N1CCC(C(N)=O)CC1 (stereo not drawn) | 0.14%
O=C(O)CN1C(=O)CC(Cc2ccccc2)C1=O (stereo not drawn) | 4.79% (active)
N#Cc1c(Cl)nc(-c2cccnc2)nc1-c1ccccc1 | 9.55% (active)
Cc1cccc(NS(=O)(=O)c2cc(Cl)ccc2Cl)n1 | 4.66% (active)
Cc1nc2sc(C(=O)c3ccccc3)c(N)c2c2c1CCCC2 | -2.49%
CCCCCCC(=O)Nc1nc(C)c(-c2csc(Nc3cccc(OC)c3)n2)s1 | 9.14% (active)
Cc1cccc(C2=N/C(=C/c3cccs3)C(=O)O2)c1 | -0.41%

Compound | inhibition
CC1CCN(C(=O)CN(c2ccc(Oc3ccccc3)cc2)S(C)(=O)=O)CC1 | -2.25%
O=C(COC(=O)c1ccc(N2CCCC2=O)cc1)c1ccc(OC(F)F)cc1 | -0.84%
O=C(O)c1c(NC(=O)N2CCCC2)sc2c1CCCC2 | -2.5%
C[C@@H]1CC[C@@]2(OC1)O[C@H]1C[C@H]3[C@@H]4CC=C5C[C@@H](O)[C@H](O)C[C@]5(C)C4CC[C@]3(C)[C@H]1[C@@H]2C (stereo partly drawn) | -4.13%
CCOc1cc(NC(=O)c2cnccn2)c(OCC)cc1NC(=O)c1ccc(C)cc1 | -4.22%
CCN(Cc1ccccc1)C(=O)CCS(=O)(=O)c1ccc2c(c1)oc(=O)n2C | -3.48%
CSCCC(NC(=O)c1ccc(Cl)cc1Cl)C(=O)NNC(=O)c1csc(N2CCOCC2)n1 (stereo not drawn) | -2.46%
CCNS(=O)(=O)c1ccc(NC(=O)Nc2cccc(OC)c2)cc1 | -2.27%
O=C(CN1CCOc2ccccc21)N1CCC(Cc2ccccc2)CC1 | -0.27%
COc1cccc(CNS(=O)(=O)c2ccc3c(c2)N(C(C)=O)CCS3)c1 | 0.57%
Cc1ccc(Oc2nc(-c3ccccn3)nc3ccccc23)cc1 | -3.21%
Cc1c(CCC(=O)O)c(=O)oc2cc(OCc3ccc(Br)cc3)ccc12 | -4.45%
Cc1ccccc1NC(=O)Cn1cc(C(=O)C2CC2)c2ccccc21 | -0.7%
C=CCNC(=S)/N=c1/ccccn1Cc1ccccc1 | 16.2% (active)
N#Cc1ccc(-c2nc3cc(C#N)c(C#N)cc3nc2-c2ccccc2)cc1C#N | -3.53%
Cc1nc(CN(C)C(=O)CC2C(=O)NCCN2Cc2ccc(F)cc2)cs1 (stereo not drawn) | -2.3%
Cc1cc(C)nc(N2C(=O)CC(Cc3ccccc3)C2=O)n1 (stereo not drawn) | -2.26%
CCN(c1ccccc1)S(=O)(=O)c1cc2c(cc1C)n(C)c(=O)c(=O)n2C | -1.34%
